Measurements reported in ChEMBL document CHEMBL4842372, “Discovery of ARD-2585 as an Exceptionally Potent and Orally Active PROTAC Degrader of Androgen Receptor for the Treatment of Advanced Prostate Cancer” (J Med Chem, 2021).
Active and inactive are the calls of the source. No cut-off for these calls is given here.

Tests used:
[1] = Drug distribution in heart of CB17:SCID mouse xenografted with human VCaP cells at 20 mg/kg, po measured at 24 hrs by LCMS analysis; assay type: ADME, organism-based; details: read-out: Drug uptake
Summary of the method: (§1)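 Tumor-bearing male CB17 SCID mice (VCaP xenografts) given one 20 mg/kg oral dose in 100% PEG200, three mice per time point; plasma, tumor, liver, kidney, prostate and heart taken at 1, 6 and 24 h; tissues homogenised in water/acetonitrile, protein precipitated with cold acetonitrile, drug quantified by LC–MS/MS; ratios are tissue over plasma level.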

[2] = Drug distribution in plasma of CB17:SCID mouse xenografted with human VCaP cells at 20 mg/kg, po measured at 1 hrs by LCMS analysis; assay type: ADME, organism-based; summary of the method: as §1
[3] = tested on: Protein cereblon/Androgen receptor (Homo sapiens), P10275+Q96SW2 [T878A]; test: Protac activity at CRBN/AR T878A mutant in human LNCaP cells assessed as reduction in AR protein level at 100 nM after 3 hrs in presence of MLN4924 by Western blot analysis
[4] = Drug distribution in CB17:SCID mouse xenografted with human VCaP cells assessed as liver to plasma ratio at 20 mg/kg, po measured at 1 hrs by LCMS analysis; assay type: ADME, organism-based; summary of the method: as §1
[5] = molecular target: T1, Protein cereblon/Androgen receptor (Homo sapiens, UniProt P10275+Q96SW2); test: Protac activity at CRBN/AR in human VCaP cells assessed as reduction in AR protein level at 100 nM after 3 hrs in presence of MG-132 by Western blot analysis
T1 sequence (P10275 whole entry, looked up): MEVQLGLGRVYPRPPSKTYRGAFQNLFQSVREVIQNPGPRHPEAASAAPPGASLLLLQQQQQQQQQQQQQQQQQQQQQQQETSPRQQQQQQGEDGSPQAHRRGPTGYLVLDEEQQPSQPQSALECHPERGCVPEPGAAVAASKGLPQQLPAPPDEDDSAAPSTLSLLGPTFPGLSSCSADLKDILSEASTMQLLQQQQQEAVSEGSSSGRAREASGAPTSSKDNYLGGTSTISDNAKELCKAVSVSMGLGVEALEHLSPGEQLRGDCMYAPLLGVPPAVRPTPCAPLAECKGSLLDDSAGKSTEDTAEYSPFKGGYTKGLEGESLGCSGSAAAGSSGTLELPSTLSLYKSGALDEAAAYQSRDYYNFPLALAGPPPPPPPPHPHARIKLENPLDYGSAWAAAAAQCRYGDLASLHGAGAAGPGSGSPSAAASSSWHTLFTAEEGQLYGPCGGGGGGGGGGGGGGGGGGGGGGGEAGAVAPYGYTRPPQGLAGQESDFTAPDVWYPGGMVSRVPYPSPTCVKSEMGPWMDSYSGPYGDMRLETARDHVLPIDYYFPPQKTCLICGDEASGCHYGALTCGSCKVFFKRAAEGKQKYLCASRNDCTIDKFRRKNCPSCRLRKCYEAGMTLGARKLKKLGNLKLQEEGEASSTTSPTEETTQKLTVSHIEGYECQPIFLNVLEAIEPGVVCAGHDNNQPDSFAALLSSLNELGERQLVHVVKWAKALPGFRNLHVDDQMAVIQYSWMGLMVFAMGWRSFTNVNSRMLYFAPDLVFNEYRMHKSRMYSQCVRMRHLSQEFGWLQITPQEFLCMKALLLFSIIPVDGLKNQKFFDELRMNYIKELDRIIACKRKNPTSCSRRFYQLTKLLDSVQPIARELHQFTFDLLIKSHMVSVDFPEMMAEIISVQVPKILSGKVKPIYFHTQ
T1 sequence (Q96SW2 whole entry, looked up): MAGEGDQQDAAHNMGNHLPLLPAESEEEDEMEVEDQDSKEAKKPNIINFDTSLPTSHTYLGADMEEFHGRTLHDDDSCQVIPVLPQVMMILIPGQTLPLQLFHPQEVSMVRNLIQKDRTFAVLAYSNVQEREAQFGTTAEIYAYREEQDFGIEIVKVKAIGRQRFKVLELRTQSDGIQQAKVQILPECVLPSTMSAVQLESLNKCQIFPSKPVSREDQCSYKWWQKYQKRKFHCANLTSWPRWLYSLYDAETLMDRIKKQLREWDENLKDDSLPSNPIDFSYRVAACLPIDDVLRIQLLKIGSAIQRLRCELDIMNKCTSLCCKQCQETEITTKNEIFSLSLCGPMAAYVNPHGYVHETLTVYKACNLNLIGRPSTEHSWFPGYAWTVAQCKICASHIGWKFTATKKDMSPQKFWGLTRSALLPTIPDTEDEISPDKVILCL

[6] = Drug distribution in heart of CB17:SCID mouse xenografted with human VCaP cells at 20 mg/kg, po measured at 1 hrs by LCMS analysis; assay type: ADME, organism-based; details: read-out: Drug uptake; summary of the method: as §1
LNCaP = test: Growth inhibition of human LNCaP cells carrying AR T878A mutant assessed as cell viability by WST-8 assay; assay type: functional, cell-based
[7] = Drug distribution in CB17:SCID mouse xenografted with human VCaP cells assessed as prostate gland to plasma ratio at 20 mg/kg, po measured at 1 hrs by LCMS analysis; assay type: ADME, organism-based; summary of the method: as §1
[8] = Drug distribution in CB17:SCID mouse xenografted with human VCaP cells assessed as prostate gland to plasma ratio at 20 mg/kg, po measured at 6 hrs by LCMS analysis; assay type: ADME, organism-based; summary of the method: as §1
VCaP [9] = test: Potency index, ratio of ARV-110 IC50 to compound IC50 for reduction in AR degradation human VCaP cells after 24 hrs by Western blot analysis; assay type: functional
[10] = tested on: Protein cereblon/Androgen receptor (Homo sapiens), P10275+Q96SW2 [T878A]; test: Protac activity at CRBN/AR T878A mutant in human LNCaP cells assessed as maximal AR degradation at 0.3 nM after 24 hrs by Western blot analysis relative to control; assay type: cell-based
Summary of the method: (§2)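 Western blot of AR after 24 h exposure to a concentration series in ATCC-derived cells, all with 10% FBS at 37 °C and 5% CO2: LNCaP and 22Rv1 in RPMI1640, VCaP in DMEM with Glutamax, MDA-PCa-2b in F-12K. Lysis in RIPA with protease and phosphatase inhibitors, then 4–12% SDS-PAGE and PVDF transfer. Band minus background is normalised to GAPDH.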

[11] = molecular target: T1, Protein cereblon/Androgen receptor; test: Protac activity at CRBN/AR in human 22Rv1 cells assessed as reduction in AR protein level at 0.1 nM after 24 hrs by Western blot analysis relative to control; assay type: cell-based; summary of the method: as §2
[12] = molecular target: T1, Protein cereblon/Androgen receptor; test: Protac activity at CRBN/AR in human VCaP cells assessed as reduction in AR protein level at 100 nM after 3 hrs in presence of thalidomide by Western blot analysis
[13] = Drug distribution in kidney of CB17:SCID mouse xenografted with human VCaP cells at 20 mg/kg, po measured at 24 hrs by LCMS analysis; assay type: ADME, organism-based; details: read-out: Drug uptake; summary of the method: as §1
VCaP [14] = test: Antitumor activity against human VCaP cells xenografted in CB17:SCID mouse assessed as reduction in AR protein level in tumor at 20 mg/kg, po measured for 6 to 24 hrs by Western blot analysis; assay type: functional, organism-based; details: time 6-24 hrs
Summary of the method: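 VCaP xenografts in male CB17 SCID mice grown to about 200 mm3; single oral gavage dose of 20 mg/kg in 100% PEG200; tumors collected at 6 and 24 h, RIPA lysates blotted for AR with GAPDH as loading control, band intensity normalised to loading control.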

[15] = tested on: Protein cereblon/Androgen receptor (Homo sapiens), P10275+Q96SW2 [T878A]; test: Protac activity at CRBN/AR T878A mutant in human LNCaP cells assessed as reduction in AR protein level at 3 nM after 24 hrs by Western blot analysis relative to control; assay type: cell-based; summary of the method: as §2
[16] = Drug distribution in CB17:SCID mouse xenografted with human VCaP cells assessed as liver to plasma ratio at 20 mg/kg, po measured at 24 hrs by LCMS analysis; assay type: ADME, organism-based; summary of the method: as §1
[17] = tested on: Protein cereblon/Androgen receptor (Homo sapiens), P10275+Q96SW2 [T878A]; test: Protac activity at CRBN/AR T878A mutant in human LNCaP cells assessed as reduction in AR protein level at 100 nM after 3 hrs in presence of N-((1r,4r)-4-((3-chloro-4-cyanophenyl)(methyl)amino)cyclohexyl)-4-(4-methylpiperazin-1-yl)benzamide by Western blot analysis
[18] = Drug distribution in CB17:SCID mouse xenografted with human VCaP cells assessed as kidney to plasma ratio at 20 mg/kg, po measured at 6 hrs by LCMS analysis; assay type: ADME, organism-based; summary of the method: as §1
[19] = Drug distribution in tumor of CB17:SCID mouse xenografted with human VCaP cells at 20 mg/kg, po measured at 24 hrs by LCMS analysis; assay type: ADME, organism-based, Neoplasm; details: read-out: Drug uptake; summary of the method: as §1
[20] = Drug distribution in CB17:SCID mouse xenografted with human VCaP cells assessed as heart to plasma ratio at 20 mg/kg, po measured at 1 hrs by LCMS analysis; assay type: ADME, organism-based; summary of the method: as §1
[21] = Drug distribution in kidney of CB17:SCID mouse xenografted with human VCaP cells at 20 mg/kg, po measured at 6 hrs by LCMS analysis; assay type: ADME, organism-based; details: read-out: Drug uptake; summary of the method: as §1
[22] = Drug distribution in tumor of CB17:SCID mouse xenografted with human VCaP cells at 20 mg/kg, po measured at 6 hrs by LCMS analysis; assay type: ADME, organism-based, Neoplasm; details: read-out: Drug uptake; summary of the method: as §1
[23] = molecular target: T1, Protein cereblon/Androgen receptor; test: Protac activity at CRBN/AR in human MDA-PCa-2b cells assessed as reduction in AR protein level at 1 nM after 24 hrs by Western blot analysis relative to control; assay type: cell-based; summary of the method: as §2
[24] = Potency index, ratio of ARV-110 IC50 to compound IC50 for reduction in AR degradation human MDA-PCa-2b cells after 24 hrs by Western blot analysis relative to control; assay type: functional
VCaP [25] = test: Antitumor activity against human VCaP cells xenografted in CB17:SCID mouse assessed as tumor growth inhibition at 20 mg/kg, po treated for 37 days relative to control; assay type: functional; details: 888 h, time 37 day, read-out: TGI

Which concentration at 24 h [1] does the source give for CN(c1ccc(C#N)c(Cl)c1)[C@H]1CC[C@H](NC(=O)c2ccc(N3CCN(C4CN(c5ccc6c(c5)C(=O)N(C5CCC(=O)NC5=O)C6=O)C4)CC3)cc2)CC1 (stereo partly specified) here?
Its concentration at 24 h is 683 ng/g.

And the concentration at 1 h [2]?
The concentration at 1 h was 0.07 µg/mL.

What about the Activity [3] of the same molecule?
Its Activity is “inactive”.

And the Kp at 1 h [4]?
Its Kp at 1 h is 37.7.

And the Activity [5]?
Its Activity is “inactive”.

What about the concentration at 1 h [6] of the same molecule?
Its concentration at 1 h is 210 ng/g.

What about the IC50 (LNCaP) of the same molecule?
Its IC50 is 0.0162 µM.

What about the Kp at 1 h [7] of the same molecule?
The Kp at 1 h was 0.4.

And the Kp at 6 h [8]?
The Kp at 6 h was 0.6.

What about the Ratio (VCaP [9]) of the same molecule?
Its Ratio is 30.

And the Emax [10]?
The Emax was > 95%.

And the inhibition [11]?
The inhibition was > 80%.

What about the Activity [12] of the same molecule?
Its Activity is “inactive”.

What about the concentration at 24 h [13] of the same molecule?
The concentration at 24 h was 366 ng/g.

What about the inhibition (VCaP [14]) of the same molecule?
Its inhibition is “Active”.

And the inhibition [15]?
Its inhibition is 80%.

What about the Kp at 24 h [16] of the same molecule?
The Kp at 24 h was 32.1.

And the Activity [17]?
The Activity was “inactive”.

What about the Kp at 6 h [18] of the same molecule?
Its Kp at 6 h is 4.9.

What about the concentration at 24 h [19] of the same molecule?
Its concentration at 24 h is 301 ng/g.

What about the Kp at 1 h [20] of the same molecule?
Its Kp at 1 h is 3.

What about the concentration at 6 h [21] of the same molecule?
Its concentration at 6 h is 661 ng/g.

And the concentration at 6 h [22]?
The concentration at 6 h was 201 ng/g.

And the inhibition [23]?
The inhibition was > 80%.

What about the Ratio [24] of the same molecule?
Its Ratio is 1000.

And the inhibition in vivo at 20 mg/kg (VCaP [25])?
The inhibition in vivo at 20 mg/kg was 74.3%.
